Publication PMC4112965 (Cell reports, 2014)

Key:
HFrD-fed rats = experiment: High-fructose diet Sprague-Dawley rats, oral dosing once/day for 90 days; assay type: in vivo, rat
[1] = system: SREBP-1 maturation in liver; experiment: High-fat and high-fructose diet rats, liver SREBP-1 maturation immunoblot; assay type: in vivo, rat; settings: 10, 30 and 100 mg/kg; treated for the last 3 weeks of 18 weeks diet
Summary of the method: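 Rats were fed a high-fat plus high-fructose diet for 18 weeks and dosed once daily by oral gavage with vehicle or test compound over the final 3 weeks. Vehicle was 0.5% methylcellulose, 0.025% Tween-80 in water, with compound ground to a suspension. Animals were fasted 24 h and refed 12 h. Whole liver lysate and nuclear extract were immunoblotted for precursor and mature SREBP-1 plus control proteins.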

casein kinase 2α = experiment: In vitro protein kinase activity assay, casein kinase 2α; assay type: biochemical, human; settings: PASK vs casein kinase 2α2
SREBP-1c maturation = experiment: Immunoblot of precursor and mature SREBP-1c in HepG2 cells; assay type: cell-based, human
Summary of the method: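 HepG2 cells expressing GFP or 3xFlag-tagged precursor SREBP-1a or SREBP-1c were treated with test compound (30 and 50 μM), then 100 nM insulin for 6 h. Whole-cell lysate and nuclear extract were immunoblotted for precursor and mature SREBP-1c, and the mature:precursor ratio was determined.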

[2] = system: Akt and S6K phosphorylation; experiment: Immunoblot of Akt and S6K phosphorylation in response to insulin in HepG2 cells; assay type: cell-based, human
Summary of the method: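 HepG2 cells received vehicle or graded concentrations of test compound, then 100 nM insulin for 6 h. Cell lysates were immunoblotted for phosphorylation state and abundance of Akt and S6K.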

[3] = system: high-fructose diet (HFrD) fed rats; experiment: High-fructose diet Sprague-Dawley rats, oral dosing once/day for one week; assay type: in vivo
[4] = In vivo pharmacologic and pharmacokinetic properties
SREBP = experiment: SRE-driven luciferase; assay type: cell-based, human; settings: for concentrations giving a significant reduction in SREBP activity: HepG2, SRE-Luc, 100nM insulin 6 h; for effects on cell morphology or growth rate: HepG2 cells, concentrations of the SRE-Luc experiment
Summary of the method: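 Transfection of HepG2 cells used Lipofectamine LTX, with pSRE-Luc plus CMV-driven Renilla luciferase. Cells were serum-starved overnight with vehicle or graded concentrations of test compound, then stimulated with 100 nM insulin for 6 h. Firefly and Renilla luciferase were read by dual-reporter assay. Data were normalised to vehicle-treated samples; n=3, mean ± SD.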

PASK = PASK (Homo sapiens, UniProt Q96RG2); experiment: In vitro protein kinase activity assay, purified PASK; assay type: biochemical; settings: 100μM
Chain of PASK (Q96RG2 whole entry): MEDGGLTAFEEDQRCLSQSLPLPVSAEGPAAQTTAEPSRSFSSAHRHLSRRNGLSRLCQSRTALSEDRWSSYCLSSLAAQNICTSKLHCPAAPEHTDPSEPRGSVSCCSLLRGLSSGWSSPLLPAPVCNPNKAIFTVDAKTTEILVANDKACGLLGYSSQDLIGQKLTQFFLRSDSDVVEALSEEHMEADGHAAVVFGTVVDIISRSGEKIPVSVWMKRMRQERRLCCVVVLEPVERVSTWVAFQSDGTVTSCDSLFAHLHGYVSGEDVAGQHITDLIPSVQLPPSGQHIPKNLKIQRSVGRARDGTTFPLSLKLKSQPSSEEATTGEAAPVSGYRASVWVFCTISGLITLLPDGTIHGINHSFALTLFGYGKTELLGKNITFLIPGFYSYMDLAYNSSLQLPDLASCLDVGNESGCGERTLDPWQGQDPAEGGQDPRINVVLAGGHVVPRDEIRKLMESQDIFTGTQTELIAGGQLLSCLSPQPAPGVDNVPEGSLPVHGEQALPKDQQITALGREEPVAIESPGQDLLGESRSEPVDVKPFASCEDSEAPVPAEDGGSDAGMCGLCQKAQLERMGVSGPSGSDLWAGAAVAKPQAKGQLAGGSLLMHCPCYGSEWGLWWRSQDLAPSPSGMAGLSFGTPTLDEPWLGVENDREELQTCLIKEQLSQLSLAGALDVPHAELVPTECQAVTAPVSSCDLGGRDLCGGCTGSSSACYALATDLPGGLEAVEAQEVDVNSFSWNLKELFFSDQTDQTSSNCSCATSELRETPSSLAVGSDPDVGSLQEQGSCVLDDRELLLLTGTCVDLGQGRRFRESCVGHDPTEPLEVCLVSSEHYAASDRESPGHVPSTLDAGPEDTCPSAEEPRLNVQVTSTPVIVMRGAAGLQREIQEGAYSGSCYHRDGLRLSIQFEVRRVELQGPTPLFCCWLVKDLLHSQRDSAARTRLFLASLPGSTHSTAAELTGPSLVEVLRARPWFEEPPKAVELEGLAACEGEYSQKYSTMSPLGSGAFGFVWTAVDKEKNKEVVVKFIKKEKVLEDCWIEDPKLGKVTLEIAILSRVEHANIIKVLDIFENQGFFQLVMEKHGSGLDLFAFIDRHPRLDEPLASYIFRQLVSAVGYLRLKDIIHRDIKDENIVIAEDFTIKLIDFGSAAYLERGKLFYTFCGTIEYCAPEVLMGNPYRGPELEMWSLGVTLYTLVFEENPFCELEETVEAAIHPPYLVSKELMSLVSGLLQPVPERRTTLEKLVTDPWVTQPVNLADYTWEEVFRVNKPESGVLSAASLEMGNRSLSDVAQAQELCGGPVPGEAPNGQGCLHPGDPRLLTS
Summary of the method: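 Purified PASK kinase activity measured with vehicle or test compound at the indicated concentrations. Activity is expressed as percent of vehicle-treated activity.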

Rat primary hepatocytes [5] = experiment: 14C-acetate incorporation into lipids in rat primary hepatocytes; assay type: cell-based
Summary of the method: (§1)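 HepG2 cells or rat primary hepatocytes were pre-treated overnight in serum-free medium with vehicle or 10 μM test compound. They then got fresh medium with vehicle or […] test compound plus 100 nM insulin for 6 h, labelled with 10 μCi/ml [1-14C]-acetate for the last 4 h. Lysis was in 0.5% Triton X-100, lipids were extracted with chloroform:methanol 2:1, and the organic phase was scintillation-counted. Counts were normalised to lysate protein; n=3, mean ± SD.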

Rat primary hepatocytes [6] = experiment: qRT-PCR of SREBP-1c target genes in insulin-stimulated rat primary hepatocytes; assay type: cell-based
Summary of the method: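 Rat primary hepatocytes were isolated, plated, and pre-treated 16 h with DMSO or test compound, then stimulated with insulin or vehicle over a 12 h time course. FASN, GCK and SREBP-1c mRNAs were measured by qRT-PCR, normalised to r36B4, with the vehicle-treated unstimulated group set as 1; n=3, mean ± SEM.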

50 other protein kinases = experiment: In vitro specificity panel of 50 other protein kinases; assay type: biochemical, human; settings: 100μM
HepG2 cells = experiment: 14C-acetate incorporation into lipid; assay type: cell-based, human; settings: 10 μM, HepG2, 14C-acetate
Summary of the method: as §1

adipose tissue = settings: accompanied by decreased expression of SREBP-1; ref Pereira et al., 2013; cited from earlier work

**Q.** Which “hepatic Fasn and Acc1 expression” value (HFrD-fed rats; 3 mg/kg, 90 days) does the source give for `CC(C)N(C)c1nc2cc(C(=O)O)ccc2nc1-c1ccc(F)cc1` [BioE-1115] here?
**A.** significantly suppressed

**Q.** What about the “hepatic Fasn and Acc1 expression” value (HFrD-fed rats; 10, 30 and 100 mg/kg, 90 days) of the same molecule?
**A.** restored to that in normal chow fed animals

**Q.** What about the “serum glucose levels as measured by glycated hemoglobin (HbA1c)” value (HFrD-fed rats; 90-day study) of the same molecule?
**A.** decreased

**Q.** And the “expression of SREBP-1c or its target genes in abdominal fat” value (HFrD-fed rats; 90 days)?
**A.** no significant differences

**Q.** What about the “expression of SREBP-1c or its target genes in gastrocnemius muscle” value (HFrD-fed rats; 90 days) of the same molecule?
**A.** no significant differences

**Q.** And the body weight (HFrD-fed rats; after 51 days of dosing)?
**A.** no drug-dependent difference

**Q.** What about the body weight (HFrD-fed rats; after 90 days of dosing) of the same molecule?
**A.** no drug-dependent difference

**Q.** And the serum triglycerides (HFrD-fed rats; after 90 days of treatment)?
**A.** significant dose-responsive decrease

**Q.** What about the “overt toxicity upon extended treatment” value (HFrD-fed rats; doses 10–30 fold higher than those required for significant effects on lipogenic gene expression and serum triglycerides) of the same molecule?
**A.** no overt toxicity

**Q.** And the serum triglycerides (HFrD-fed rats; interim timepoint of 45 days)?
**A.** significant dose-responsive decrease

**Q.** And the “SREBP-1 maturation in liver” value [1]?
**A.** suppressed

**Q.** And the “fold more potent as an inhibitor of PASK than of casein kinase 2α2” value (casein kinase 2α)?
**A.** roughly 2500 fold

**Q.** What about the “SREBP-1c maturation (mature:precursor SREBP-1c ratio)” value (SREBP-1c maturation; 30 and 50μM) of the same molecule?
**A.** suppressed

**Q.** What about the “phosphorylation of Akt or S6K in response to insulin” value [2] of the same molecule?
**A.** neither compound impaired

**Q.** And the “hepatic expression of SREBP-1c target genes” value ([3]; 1 or 3 mg/kg oral once/day, one week)?
**A.** no difference from vehicle-treated rats

**Q.** And the “hepatic expression of Gpat1, Fasn and all other SREBP-1c target genes analyzed” value ([3]; 10, 30 and 100 mg/kg oral once/day, one week)?
**A.** dose-dependent suppression

**Q.** And the HOMA-IR ([3]; calculated measure of insulin resistance)?
**A.** decreased in a dose-dependent manner

**Q.** And the “hepatic SREBP-1c and SREBP-1a mRNA” value ([3]; highest doses)?
**A.** modestly decreased

**Q.** What about the body weight ([3]; oral once/day, one week) of the same molecule?
**A.** Neither dose of BioE-1115 caused a significant change

**Q.** And the “hepatic TAG” value ([3]; oral once/day, one week)?
**A.** decrease

**Q.** What about the “hepatic expression of HMG-CoA synthase 1 and SREBP-2” value ([3]; oral once/day, one week) of the same molecule?
**A.** induced in a dose-dependent manner

**Q.** What about the liver weight ([3]; oral once/day, one week) of the same molecule?
**A.** Neither dose of BioE-1115 caused a significant change

**Q.** What about the “serum TAG” value ([3]; oral once/day, one week) of the same molecule?
**A.** decreased in a dose-dependent manner

**Q.** And the serum cholesterol ([3]; oral once/day, one week)?
**A.** basically unaffected

**Q.** And the serum glucose ([3]; oral once/day, one week)?
**A.** significant decrease

**Q.** And the serum insulin levels ([3]; oral once/day, one week)?
**A.** slightly lower

**Q.** What about the “in vivo pharmacologic and pharmacokinetic properties relative to BioE-1197” value [4] of the same molecule?
**A.** more favorable

**Q.** What about the “concentrations giving a significant reduction in SREBP activity” value (SREBP) of the same molecule?
**A.** above 10 μM

**Q.** And the “effects on cell morphology or growth rate” value (SREBP)?
**A.** without any observable effects

**Q.** Which results are given for `C[C@H]1CCCN1c1nc2cc(C(=O)O)ccc2nc1-c1ccc(F)cc1` [BioE-1197]?
**A.** PASK activity at extremely high concentration (PASK): essentially completely inactivated; suppression of SREBP-1c maturation compared with BioE-1428 (SREBP-1c maturation; quantified over five independent experiments): significantly more efficacious; phosphorylation of Akt or S6K in response to insulin [2]: neither compound impaired; insulin-induced increase in lipogenesis (14C-acetate incorporation into lipids) (Rat primary hepatocytes [5]): completely abolished; hepatic expression of the gene encoding HMG-CoA reductase ([3]; oral once/day, one week): significantly decreased; mRNA encoding SREBP-1c (Rat primary hepatocytes [6]; basal and insulin-stimulated conditions): significant decrease; insulin-induced increase in FASN and GCK mRNAs (Rat primary hepatocytes [6]; pre-treated 16 h, insulin over 12 h timecourse): either blunted or abolished; activity of the majority of the 50 kinases (50 other protein kinases): either unaffected or only modestly inhibited; number of other kinases substantially inhibited (50 other protein kinases; of 50 kinases other than PASK): 8; decrease in 14C incorporation into lipids (HepG2 cells): ~ 60%; concentrations giving a significant reduction in SREBP activity (SREBP): > 3 µM; effects on cell morphology or growth rate (SREBP): without any observable effects

**Q.** Which “lipogenesis in adipose tissue” value (adipose tissue) does the source give for `CO[C@H]1C[C@@H]2CC[C@@H](C)[C@@](O)(O2)C(=O)C(=O)N2CCCC[C@H]2C(=O)O[C@H]([C@H](C)C[C@@H]2CC[C@@H](O)[C@H](OC)C2)CC(=O)[C@H](C)/C=C(\C)[C@@H](O)[C@@H](OC)C(=O)[C@H](C)C[C@H](C)/C=C/C=C/C=C/1C` [rapamycin] here?
**A.** decreased lipogenesis
